In ChEMBL document CHEMBL1152689, “Synthesis, tautomerism, and antimicrobial, anti-HCV, anti-SSPE, antioxidant, and antitumor activities of arylazobenzosuberones” (Bioorg Med Chem, 2009):
Values after ≈ are worked out from the molar mass of the structure shown. Active and inactive are the calls of the source. The rule behind the calls is not given here.

Assays:
[1] = system: Aspergillus fumigatus; assay: Antimicrobial activity against Aspergillus fumigatus at 2.5 ug/mL by agar diffusion method; format: functional; conditions: read-out: IZ
[2] = system: Candida albicans; assay: Antimicrobial activity against Candida albicans at 1.25 ug/mL by agar diffusion method; format: functional; conditions: read-out: IZ
[3] = system: Penicillium italicum; assay: Antimicrobial activity against Penicillium italicum at 1.25 ug/mL by agar diffusion method; format: functional; conditions: read-out: IZ
[4] = system: Hepatitis C virus; assay: Antiviral activity against HCV by cell based replicon assay; format: functional, Hepacivirus hominis
Outline: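 HCV replicon cells plated at 1×10^4 per well. Next day incubated at 37 °C with serially diluted compound in DMEM with 2% FBS and 0.5% DMSO. HCV RNA copy number measured by quantitative RT-PCR on total cellular RNA. Each point is the average of five replicates. Cytotoxicity measured by MTS in parallel.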

[5] = system: Staphylococcus aureus; assay: Antimicrobial activity against Staphylococcus aureus at 1.25 ug/mL by agar diffusion method; format: functional; conditions: read-out: IZ
[6] = system: Bacillus subtilis; assay: Antimicrobial activity against Bacillus subtilis at 2.5 ug/mL by agar diffusion method; format: functional; conditions: read-out: IZ
[7] = system: Staphylococcus aureus; assay: Antimicrobial activity against Staphylococcus aureus at 5 ug/mL by agar diffusion method; format: functional; conditions: read-out: IZ
[8] = system: Radical scavenging activity; assay: Antioxidant activity assessed as DPPH free radical scavenging activity by measuring reduction in DPPH absorbance by ELISA relative to untreated control; format: functional; design: concentration or dose not given beside the values
Outline: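 Test compounds dissolved in DMSO, ascorbic acid standard in water, both serially diluted. 10 µl sample added to 90 µl of 100 µM DPPH in methanol and kept in the dark at 37 °C for 30 min. Absorbance read at 515 nm. Blank is DMSO plus DPPH. % reduction = (A_B − A_A)/A_B × 100. Run in triplicate.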

[9] = system: Aspergillus fumigatus; assay: Antimicrobial activity against Aspergillus fumigatus at 1.25 ug/mL by agar diffusion method; format: functional; conditions: read-out: IZ
[10] = system: Syncephalastrum racemosum; assay: Antimicrobial activity against Syncephalastrum racemosum at 2.5 ug/mL by agar diffusion method; format: functional; conditions: read-out: IZ
[11] = molecular target: T1, DNA topoisomerase 1 (Homo sapiens) (UniProt P11387); assay: Inhibition of topoisomerase 1 relative to etoposide
T1 sequence (whole entry): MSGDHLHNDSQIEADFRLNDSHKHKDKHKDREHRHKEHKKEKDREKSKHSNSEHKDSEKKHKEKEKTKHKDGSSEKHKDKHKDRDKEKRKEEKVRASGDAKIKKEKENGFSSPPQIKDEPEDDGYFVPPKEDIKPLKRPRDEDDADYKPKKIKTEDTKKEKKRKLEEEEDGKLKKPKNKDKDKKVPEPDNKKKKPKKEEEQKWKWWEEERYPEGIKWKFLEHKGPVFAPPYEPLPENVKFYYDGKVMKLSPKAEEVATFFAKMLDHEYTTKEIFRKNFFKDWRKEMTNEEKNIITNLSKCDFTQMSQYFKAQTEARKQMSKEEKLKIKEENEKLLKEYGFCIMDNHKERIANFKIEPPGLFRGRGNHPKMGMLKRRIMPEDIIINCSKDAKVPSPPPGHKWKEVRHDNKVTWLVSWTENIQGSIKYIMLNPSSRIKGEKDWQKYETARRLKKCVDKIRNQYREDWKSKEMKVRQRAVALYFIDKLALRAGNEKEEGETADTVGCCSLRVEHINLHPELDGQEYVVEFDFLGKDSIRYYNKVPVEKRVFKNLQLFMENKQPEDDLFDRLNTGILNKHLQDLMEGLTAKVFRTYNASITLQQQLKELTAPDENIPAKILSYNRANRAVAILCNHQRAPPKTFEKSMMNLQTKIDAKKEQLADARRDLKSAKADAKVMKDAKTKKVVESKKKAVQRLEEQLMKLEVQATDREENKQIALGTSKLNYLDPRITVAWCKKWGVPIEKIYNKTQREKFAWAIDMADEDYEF

[12] = system: Pseudomonas aeruginosa; assay: Antimicrobial activity against Pseudomonas aeruginosa at 5 ug/mL by agar diffusion method; format: functional; conditions: read-out: IZ
[13] = system: Bacillus subtilis; assay: Antimicrobial activity against Bacillus subtilis at 5 ug/mL by agar diffusion method; format: functional; conditions: read-out: IZ
[14] = system: Escherichia coli; assay: Antimicrobial activity against Escherichia coli at 2.5 ug/mL by agar diffusion method; format: functional; conditions: read-out: IZ
[15] = Antioxidant activity assessed as inhibition of peroxynitrite-mediated 3-nitrotyrosine formation by HPLC; format: functional
Outline: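 Tyrosine and peroxynitrite, each 100 µM, reacted with compound at 0–300 µM in 100 mM phosphate buffer pH 7.4 at 37 °C for 15 min. Peroxynitrite made from acidified H2O2 plus KNO2, quenched with NaOH, and kept on ice no longer than 30 min before use.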

[16] = system: Candida albicans; assay: Antimicrobial activity against Candida albicans at 5 ug/mL by agar diffusion method; format: functional; conditions: read-out: IZ
[17] = system: Candida albicans; assay: Antimicrobial activity against Candida albicans at 2.5 ug/mL by agar diffusion method; format: functional; conditions: read-out: IZ
[18] = system: Syncephalastrum racemosum; assay: Antimicrobial activity against Syncephalastrum racemosum at 1.25 ug/mL by agar diffusion method; format: functional; conditions: read-out: IZ
[19] = system: Measles morbillivirus; assay: Antiviral activity against Measles virus infected in intracranially dosed hamster assessed as inhibition of subacute sclerosing panencephalitis; format: functional
Outline: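 Hamsters under ether anesthesia injected intracranially, into the subarachnoid space at 2 mm depth, at 5, 10 and 20 mg/kg/day for 10 days. Four animals per group sacrificed on days 1–20. Brains homogenized in PBS and centrifuged, supernatant deproteinized with ethanol, then MIC in brain tissue determined by HPLC and bioassay.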

[20] = system: Pseudomonas aeruginosa; assay: Antimicrobial activity against Pseudomonas aeruginosa at 2.5 ug/mL by agar diffusion method; format: functional; conditions: read-out: IZ
[21] = system: MC-38; assay: Antitumor activity against mouse Colon 38 cells implanted in iv dosed C57BL/6 mouse administered as single dose; format: functional, organism-based
Outline: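 Female C57BL/6 mice, 6 weeks old, given about 30 mg Colon 38 tumor tissue s.c. in the flank. Randomized into groups of n = 5 when tumors reached about 300 mm3 (day 1). Compound in 5% glucose given as a single iv tail-vein dose on day 1; controls received 5% glucose. Tumor volume = (length × width²)/2 and body weight tracked.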

[22] = system: Penicillium italicum; assay: Antimicrobial activity against Penicillium italicum at 2.5 ug/mL by agar diffusion method; format: functional; conditions: read-out: IZ
[23] = system: Escherichia coli; assay: Antimicrobial activity against Escherichia coli at 1.25 ug/mL by agar diffusion method; format: functional; conditions: read-out: IZ
[24] = system: Penicillium italicum; assay: Antimicrobial activity against Penicillium italicum at 5 ug/mL by agar diffusion method; format: functional; conditions: read-out: IZ
[25] = system: Syncephalastrum racemosum; assay: Antimicrobial activity against Syncephalastrum racemosum at 5 ug/mL by agar diffusion method; format: functional; conditions: read-out: IZ
[26] = system: Bacillus subtilis; assay: Antimicrobial activity against Bacillus subtilis at 1.25 ug/mL by agar diffusion method; format: functional; conditions: read-out: IZ
[27] = system: Staphylococcus aureus; assay: Antimicrobial activity against Staphylococcus aureus at 2.5 ug/mL by agar diffusion method; format: functional; conditions: read-out: IZ
[28] = molecular target: DNA topoisomerase 2-alpha (Mus musculus) (UniProt Q01320); assay: Inhibition of topoisomerase 2 from mouse P388 cells assessed as relaxation of pBR322 DNA by agarose gel electrophoresis relative to etoposide; format: cell-based
DNA topoisomerase 2-alpha (Mus musculus), sequence (Q01320 whole entry): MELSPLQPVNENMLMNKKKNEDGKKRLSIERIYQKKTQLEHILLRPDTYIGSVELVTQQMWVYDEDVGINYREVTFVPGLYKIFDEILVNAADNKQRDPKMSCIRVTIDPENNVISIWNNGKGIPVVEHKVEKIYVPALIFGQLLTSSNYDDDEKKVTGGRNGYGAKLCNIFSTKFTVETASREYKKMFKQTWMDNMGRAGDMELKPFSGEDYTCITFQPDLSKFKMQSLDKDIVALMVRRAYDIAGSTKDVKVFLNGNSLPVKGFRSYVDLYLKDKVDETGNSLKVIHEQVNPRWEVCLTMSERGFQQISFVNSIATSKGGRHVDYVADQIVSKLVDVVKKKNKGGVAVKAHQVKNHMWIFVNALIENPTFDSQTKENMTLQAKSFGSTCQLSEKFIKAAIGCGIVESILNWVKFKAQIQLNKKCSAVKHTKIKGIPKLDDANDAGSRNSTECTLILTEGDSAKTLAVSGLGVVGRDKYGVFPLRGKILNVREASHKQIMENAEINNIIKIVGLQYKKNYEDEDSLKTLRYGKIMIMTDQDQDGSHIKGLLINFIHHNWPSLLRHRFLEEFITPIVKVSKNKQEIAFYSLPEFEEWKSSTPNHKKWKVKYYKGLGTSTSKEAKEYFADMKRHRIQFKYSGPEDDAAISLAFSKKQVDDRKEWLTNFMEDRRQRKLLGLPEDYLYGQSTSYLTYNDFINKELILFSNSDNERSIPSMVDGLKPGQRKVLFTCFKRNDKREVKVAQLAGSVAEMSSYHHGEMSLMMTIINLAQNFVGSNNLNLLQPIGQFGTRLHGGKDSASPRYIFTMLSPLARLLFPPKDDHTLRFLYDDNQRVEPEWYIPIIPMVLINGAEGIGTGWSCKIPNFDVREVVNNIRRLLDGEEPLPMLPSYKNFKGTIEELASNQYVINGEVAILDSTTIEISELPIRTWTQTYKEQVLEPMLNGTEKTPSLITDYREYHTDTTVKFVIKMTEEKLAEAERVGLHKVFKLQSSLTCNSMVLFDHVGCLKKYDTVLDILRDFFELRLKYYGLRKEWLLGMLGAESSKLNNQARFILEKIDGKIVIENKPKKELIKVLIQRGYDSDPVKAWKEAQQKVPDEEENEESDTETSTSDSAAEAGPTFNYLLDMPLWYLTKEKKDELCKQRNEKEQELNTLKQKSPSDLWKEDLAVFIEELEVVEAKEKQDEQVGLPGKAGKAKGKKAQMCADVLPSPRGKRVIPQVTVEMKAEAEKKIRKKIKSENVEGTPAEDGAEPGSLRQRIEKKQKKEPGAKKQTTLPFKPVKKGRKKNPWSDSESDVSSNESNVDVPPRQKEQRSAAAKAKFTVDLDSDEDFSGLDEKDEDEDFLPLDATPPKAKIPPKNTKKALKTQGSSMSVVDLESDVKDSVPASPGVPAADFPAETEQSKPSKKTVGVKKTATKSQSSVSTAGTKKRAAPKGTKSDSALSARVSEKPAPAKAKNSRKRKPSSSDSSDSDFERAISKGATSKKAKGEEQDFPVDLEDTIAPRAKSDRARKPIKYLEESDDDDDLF
Outline: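 Topoisomerase II purified from P388 cells. One unit relaxes 0.125 µg supercoiled pBR322 DNA, incubated with or without inhibitor at 30 °C for 1 h in 50 mM Tris-HCl pH 8.0, 100 mM KCl, 10 mM MgCl2, 0.5 mM DTT, 1 mM ATP and 30 µg/ml BSA. Products run on 0.7% agarose in TBE, stained with ethidium bromide and imaged under UV.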

[29] = system: Escherichia coli; assay: Antimicrobial activity against Escherichia coli at 5 ug/mL by agar diffusion method; format: functional; conditions: read-out: IZ
[30] = system: Aspergillus fumigatus; assay: Antimicrobial activity against Aspergillus fumigatus at 5 ug/mL by agar diffusion method; format: functional; conditions: read-out: IZ
[31] = system: Pseudomonas aeruginosa; assay: Antimicrobial activity against Pseudomonas aeruginosa at 1.25 ug/mL by agar diffusion method; format: functional; conditions: read-out: IZ

Row | SMILES | zone of inhibition at 2.5 µg/mL [1] [mm] | zone of inhibition at 1.25 µg/mL [2] [mm] | zone of inhibition at 1.25 µg/mL [3] [mm] | MIC [4] [µg/mL] | zone of inhibition at 1.25 µg/mL [5] [mm] | zone of inhibition at 2.5 µg/mL [6] [mm] | zone of inhibition at 5 µg/mL [7] [mm] | Activity [8] [%] | zone of inhibition at 1.25 µg/mL [9] [mm] | zone of inhibition at 2.5 µg/mL [10] [mm] | Ratio [11] | zone of inhibition at 5 µg/mL [12] [mm] | zone of inhibition at 5 µg/mL [13] [mm] | zone of inhibition at 2.5 µg/mL [14] [mm] | IC50 [15] [µM] | zone of inhibition at 5 µg/mL [16] [mm] | zone of inhibition at 2.5 µg/mL [17] [mm] | zone of inhibition at 1.25 µg/mL [18] [mm] | MIC [19] [µg/mL] | zone of inhibition at 2.5 µg/mL [20] [mm] | further results
1 | O=C1/C(=N/Nc2cccc(Cl)c2)CCCc2ccccc21 | 8 | 7 | 0 | 1 (≈ 3.35 µM) | 5 | 10 | 12 | 84.1 | 6 | 9 | 4.9 | 0 | 17 | 0 | 54.1 | 15 | 11 | 6 | 6 (≈ 20.1 µM) | 0 | Activity [21]: Active; zone of inhibition at 2.5 µg/mL [22]: 0 mm; zone of inhibition at 1.25 µg/mL [23]: 0 mm; zone of inhibition at 5 µg/mL [24]: 0 mm; zone of inhibition at 5 µg/mL [25]: 16 mm; zone of inhibition at 1.25 µg/mL [26]: 7 mm; zone of inhibition at 2.5 µg/mL [27]: 9 mm; Ratio [28]: 5; zone of inhibition at 5 µg/mL [29]: 9 mm; zone of inhibition at 5 µg/mL [30]: 14 mm; zone of inhibition at 1.25 µg/mL [31]: 0 mm
2 | O=C1O[C@H]([C@@H](O)CO)C(O)=C1O |  |  |  |  |  |  |  | 79 |  |  |  |  |  |  |  |  |  |  |  |  | 
3 | Cc1c(C)c2c(c(C)c1O)CCC(C)(C(=O)O)O2 (stereo unspecified) [TROLOX] |  |  |  |  |  |  |  |  |  |  |  |  |  |  | 58.4 |  |  |  |  |  | 
4 | NC(=O)c1ncn([C@@H]2O[C@H](CO)[C@@H](O)[C@H]2O)n1 [RIBAVIRIN] |  |  |  | 16.1 (≈ 66.1 µM) |  |  |  |  |  |  |  |  |  |  |  |  |  |  | 77.9 (≈ 319 µM) |  | 
5 | COc1ccc(N/N=C2\CCCc3ccccc3C2=O)cc1 |  |  |  | 1.01 (≈ 3.43 µM) |  |  |  | 83.9 |  |  | 4.8 |  |  |  | 54.2 |  |  |  | 6.01 (≈ 20.4 µM) |  | Activity [21]: Active; Ratio [28]: 4.9
6 | c1ccc2c(c1)CCCc1nnc3nncn3c1-2 | 0 | 0 | 0 |  | 5 | 7 | 14 |  | 0 | 9 |  | 0 | 16 | 0 |  | 9 | 4 | 0 |  | 0 | zone of inhibition at 2.5 µg/mL [22]: 0 mm; zone of inhibition at 1.25 µg/mL [23]: 0 mm; zone of inhibition at 5 µg/mL [24]: 8 mm; zone of inhibition at 5 µg/mL [25]: 18 mm; zone of inhibition at 1.25 µg/mL [26]: 4 mm; zone of inhibition at 2.5 µg/mL [27]: 8 mm; zone of inhibition at 5 µg/mL [29]: 9 mm; zone of inhibition at 5 µg/mL [30]: 10 mm; zone of inhibition at 1.25 µg/mL [31]: 0 mm
7 | CN(C/C=C/C#CC(C)(C)C)Cc1cccc2ccccc12 [TERBINAFINE] | 18 | 6 | 4 |  | 4 | 18 | 15 |  | 11 | 13 |  | 11 | 22 | 20 |  | 19 | 10 | 9 |  | 5 | zone of inhibition at 2.5 µg/mL [22]: 9 mm; zone of inhibition at 1.25 µg/mL [23]: 13 mm; zone of inhibition at 5 µg/mL [24]: 19 mm; zone of inhibition at 5 µg/mL [25]: 21 mm; zone of inhibition at 1.25 µg/mL [26]: 11 mm; zone of inhibition at 2.5 µg/mL [27]: 6 mm; zone of inhibition at 5 µg/mL [29]: 27 mm; zone of inhibition at 5 µg/mL [30]: 24 mm; zone of inhibition at 1.25 µg/mL [31]: 0 mm
8 | O=C1/C(=N/Nc2ccccc2)CCCc2ccccc21 |  |  |  | 1.07 (≈ 4.05 µM) |  |  |  |  |  |  | 4.3 |  |  |  | 56 |  |  |  | 6.12 (≈ 23.2 µM) |  | Activity [21]: Active; Ratio [28]: 4.4
